ChEMBL document CHEMBL1140153, “Structure-activity relationships of truncated D- and l-4'-thioadenosine derivatives as species-independent A3 adenosine receptor antagonists” (J Med Chem, 2008)
Calls of active or inactive are those of the source. No cut-off for these calls is given here.

Columns and labels:
[1] = biological target: T1, Adenosine receptor A3 (Homo sapiens) (UniProt P0DMS8); assay: Antagonist activity at human adenosine A3 receptor expressed in CHO cells assessed as inhibition of forskolin-stimulated cAMP production at 10 uM relative to (2S,3S,4R,5R)-5-(6-(3-iodobenzylamino)-9H-purin-9-yl)-3,4-dihydroxy-N-methyl-tetrahydrothiophene-2-carboxamide; type: functional, cell-based; design: scale not given: the % may be the effect or the level left
T1 sequence (whole entry): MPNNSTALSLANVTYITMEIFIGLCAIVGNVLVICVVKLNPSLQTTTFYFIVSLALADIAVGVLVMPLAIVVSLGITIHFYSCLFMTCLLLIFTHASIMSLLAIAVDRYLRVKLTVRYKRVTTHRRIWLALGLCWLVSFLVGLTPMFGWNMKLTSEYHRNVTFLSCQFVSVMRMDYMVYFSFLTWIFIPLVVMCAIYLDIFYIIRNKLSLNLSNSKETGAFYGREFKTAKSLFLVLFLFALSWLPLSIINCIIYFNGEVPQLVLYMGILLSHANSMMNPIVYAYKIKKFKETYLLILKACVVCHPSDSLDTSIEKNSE
How it was run: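 CHO cells stably expressing human A3 AR; forskolin-stimulated cAMP production measured with test compound at 10 μM; response given as mean percentage of a full A3 agonist's effect, n = 1–3.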

[2] = biological target: T2, Adenosine receptor A2b (Homo sapiens) (UniProt P29275); assay: Agonist activity at human adenosine A2B receptor by cAMP assay; type: functional
T2 sequence (whole entry): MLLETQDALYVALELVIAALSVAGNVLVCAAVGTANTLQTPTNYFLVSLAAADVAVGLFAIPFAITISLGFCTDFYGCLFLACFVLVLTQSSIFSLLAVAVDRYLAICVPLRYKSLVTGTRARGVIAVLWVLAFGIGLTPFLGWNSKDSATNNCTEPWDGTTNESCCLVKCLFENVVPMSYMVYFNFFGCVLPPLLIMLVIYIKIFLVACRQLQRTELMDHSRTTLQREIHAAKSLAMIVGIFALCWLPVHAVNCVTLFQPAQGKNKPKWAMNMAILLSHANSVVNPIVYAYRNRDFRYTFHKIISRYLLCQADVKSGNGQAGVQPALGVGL

[3] = biological target: T2, Adenosine receptor A2b (Homo sapiens); assay: Antagonist activity at human adenosine A2B receptor by cAMP assay; type: functional
Adenosine receptor A1 = biological target: T3, Adenosine receptor A1 (Homo sapiens, UniProt P30542); assay: Displacement of [3H]CCPA from human adenosine A1 receptor expressed in CHO cells; type: cell-based
T3 sequence (P30542 whole entry): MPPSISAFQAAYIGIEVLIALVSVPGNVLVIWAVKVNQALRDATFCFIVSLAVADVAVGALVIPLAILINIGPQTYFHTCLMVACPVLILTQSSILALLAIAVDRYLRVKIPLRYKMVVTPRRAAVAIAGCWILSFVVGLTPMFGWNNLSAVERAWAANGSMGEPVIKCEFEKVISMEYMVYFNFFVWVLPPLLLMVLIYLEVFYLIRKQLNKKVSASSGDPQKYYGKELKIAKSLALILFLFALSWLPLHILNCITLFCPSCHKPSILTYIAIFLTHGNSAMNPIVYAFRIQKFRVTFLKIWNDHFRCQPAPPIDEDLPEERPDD

Adenosine receptor A3 [4] = biological target: T4, Adenosine receptor A3 (Rattus norvegicus, UniProt P28647); assay: Displacement of [125I]I-AB-MECA from rat adenosine A3 receptor expressed in CHO cells; type: cell-based
T4 sequence (P28647 whole entry): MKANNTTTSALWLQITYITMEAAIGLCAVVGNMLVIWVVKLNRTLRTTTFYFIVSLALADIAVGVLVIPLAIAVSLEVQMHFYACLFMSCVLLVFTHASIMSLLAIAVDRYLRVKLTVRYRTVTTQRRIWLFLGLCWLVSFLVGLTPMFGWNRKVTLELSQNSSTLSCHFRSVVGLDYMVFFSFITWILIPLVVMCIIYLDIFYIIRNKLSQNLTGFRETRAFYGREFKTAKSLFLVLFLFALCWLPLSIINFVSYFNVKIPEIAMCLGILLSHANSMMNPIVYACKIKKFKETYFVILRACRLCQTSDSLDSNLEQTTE

Adenosine receptor A3 [5] = biological target: T5, Adenosine receptor A3 (Homo sapiens, UniProt P0DMS8); assay: Displacement of [125I]I-AB-MECA from human adenosine A3 receptor expressed in CHO cells; type: cell-based
T5 sequence (P0DMS8 whole entry): T1 sequence (whole entry)

[6] = biological target: Adenosine receptor A2a (Homo sapiens) (UniProt P29274); assay: Displacement of [3H]CGS-21680 from human adenosine A2A receptor expressed in HEK293 cells at 10 uM; type: cell-based
Chain of Adenosine receptor A2a (Homo sapiens) (P29274 whole entry): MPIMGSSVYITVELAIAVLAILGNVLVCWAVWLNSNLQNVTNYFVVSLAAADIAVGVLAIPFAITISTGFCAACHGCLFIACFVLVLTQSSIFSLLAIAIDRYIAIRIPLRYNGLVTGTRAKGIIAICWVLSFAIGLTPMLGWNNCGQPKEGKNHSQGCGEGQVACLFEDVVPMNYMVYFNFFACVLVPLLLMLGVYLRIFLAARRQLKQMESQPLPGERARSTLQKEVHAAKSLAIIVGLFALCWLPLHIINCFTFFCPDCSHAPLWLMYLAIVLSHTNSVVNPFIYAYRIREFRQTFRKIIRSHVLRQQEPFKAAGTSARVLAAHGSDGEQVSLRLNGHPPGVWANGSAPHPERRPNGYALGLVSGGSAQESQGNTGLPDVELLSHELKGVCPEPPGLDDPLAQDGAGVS
How it was run: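 Human A2A AR HEK-293 membranes (20 μg/tube) with [3H]CGS21680 in 50 mM Tris-HCl pH 7.4 with 10 mM MgCl2, 60 min at 25 °C; nonspecific binding with 10 μM NECA; GF/B filtration.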

[7] = biological target: T6, Adenosine receptor A3 (Rattus norvegicus) (UniProt P28647); assay: Displacement of [125I]I-AB-MECA from rat adenosine A3 receptor expressed in CHO cells at 10 uM; type: cell-based
T6 sequence (whole entry): T4 sequence (P28647 whole entry)
How it was run: (§1)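 Membranes (20 μg protein) from CHO cells stably expressing human or rat A3 AR were incubated with 0.5 nM [125I]I-AB-MECA and increasing ligand concentrations in 50 mM Tris-HCl pH 7.4 with 10 mM MgCl2 for 60 min at 25 °C. Nonspecific binding was set with 10 μM NECA. Filtration through GF/B, washed ×3 with ice-cold buffer, γ-counting.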

[8] = biological target: T7, Adenosine receptor A1 (Homo sapiens) (UniProt P30542); assay: Displacement of [3H]CCPA from human adenosine A1 receptor expressed in CHO cells at 10 uM; type: cell-based
T7 sequence (whole entry): T3 sequence (P30542 whole entry)
How it was run: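 Human A1 AR CHO membranes (40 μg/tube) were incubated with 1 nM [3H]CCPA in 50 mM Tris-HCl pH 7.4 with 10 mM MgCl2 for 60 min at 25 °C; 10 μM NECA defined nonspecific binding; GF/B filtration.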

[9] = biological target: T1, Adenosine receptor A3 (Homo sapiens); assay: Displacement of [125I]I-AB-MECA from human adenosine A3 receptor expressed in CHO cells at 10 uM; type: cell-based; how it was run: as §1

Row | Structure (SMILES) | Activity [1] | Ki (Adenosine receptor A3 [4]) | other results
1 | CNc1nc(Cl)nc2c1ncn2[C@@H]1SC[C@@H](O)[C@H]1O | < 10% |  | 
2 | O[C@@H]1[C@H](O)CS[C@H]1n1cnc2c(NCc3cccc(Br)c3)nc(Cl)nc21 | < 10% |  | 
3 | O[C@@H]1[C@H](O)CS[C@H]1n1cnc2c(NCc3cccc(I)c3)nc(Cl)nc21 | < 10% |  | Activity [2]: inactive; Activity [3]: inactive
4 | O[C@@H]1[C@H](O)CS[C@H]1n1cnc2c(NCc3cccc(Cl)c3)nc(Cl)nc21 | < 10% |  | 
5 | O[C@@H]1[C@H](O)CS[C@H]1n1cnc2c(NCc3cccc(I)c3)ncnc21 | < 10% |  | 
6 | CNC(=O)[C@H]1S[C@@H](n2cnc3c(NCc4cccc(I)c4)ncnc32)[C@H](O)[C@@H]1O | Active | 1.86 nM | Ki (Adenosine receptor A1): 17.3 nM; Ki (Adenosine receptor A3 [5]): 0.25 nM
7 | CNc1ncnc2c1ncn2[C@@H]1SC[C@@H](O)[C@H]1O | < 10% |  | Ki (Adenosine receptor A1): 1070 nM; inhibition [6]: 22%; inhibition [7]: 28%; Ki (Adenosine receptor A3 [5]): 4.8 nM
8 | O[C@@H]1[C@H](O)CS[C@H]1n1cnc2c(NCc3cccc(Br)c3)ncnc21 | < 10% | 6.3 nM | 
9 | O[C@@H]1[C@H](O)CS[C@H]1n1cnc2c(NCc3cccc(F)c3)nc(Cl)nc21 | < 10% |  | 
10 | O[C@@H]1[C@H](O)CS[C@H]1n1cnc2c(NCc3cccc(Cl)c3)ncnc21 | < 10% | 17 nM | 
11 | O[C@H]1[C@@H](O)CS[C@@H]1n1cnc2c(NCc3cccc(Br)c3)nc(Cl)nc21 | < 10% |  | inhibition [8]: 6.1%; inhibition [6]: 45.7%; inhibition [9]: 12.6%
12 | O[C@H]1[C@@H](O)CS[C@@H]1n1cnc2c(NCc3cccc(I)c3)nc(Cl)nc21 | < 10% |  | inhibition [8]: -8%; inhibition [6]: -0.95%; inhibition [9]: 18.4%
13 | O[C@@H]1[C@H](O)CS[C@H]1n1cnc2c(NCc3cccc(F)c3)ncnc21 | < 10% | 98 nM | 
